Assay results of several laboratories.
Compare with care: the assays were run in different laboratories.
Target: Interleukin-1 receptor-associated kinase 3 (IRAK3, Homo sapiens, UniProt Q9Y616)
Residues used in one study (Q9Y616 1-596): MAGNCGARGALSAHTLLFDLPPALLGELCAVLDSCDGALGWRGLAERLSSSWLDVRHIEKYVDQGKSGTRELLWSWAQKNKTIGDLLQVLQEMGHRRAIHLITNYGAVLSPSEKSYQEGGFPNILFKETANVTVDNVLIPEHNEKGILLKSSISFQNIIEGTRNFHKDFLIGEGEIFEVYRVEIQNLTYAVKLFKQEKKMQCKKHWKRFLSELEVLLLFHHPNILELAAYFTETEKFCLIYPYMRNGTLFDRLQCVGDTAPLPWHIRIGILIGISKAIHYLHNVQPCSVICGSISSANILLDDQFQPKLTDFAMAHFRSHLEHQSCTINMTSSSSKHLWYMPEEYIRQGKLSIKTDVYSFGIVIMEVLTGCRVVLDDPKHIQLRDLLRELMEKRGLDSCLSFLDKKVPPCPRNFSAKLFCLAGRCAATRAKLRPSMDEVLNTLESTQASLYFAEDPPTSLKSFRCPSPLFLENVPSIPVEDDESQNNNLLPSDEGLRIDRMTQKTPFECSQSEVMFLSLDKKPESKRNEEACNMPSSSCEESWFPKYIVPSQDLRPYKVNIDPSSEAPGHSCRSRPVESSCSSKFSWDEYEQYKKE

N#Cc1ccc(Nc2ccc3[nH]c(=O)[nH]c3c2)c(Cl)c1 — remaining binding (cell-free assay; competition with immobilised ligand; 1 µM): 94%
Nc1ncc2c(n1)-c1c([nH]c3ccc(C#CC4CC4)cc13)CCCC2 — remaining binding (binding; competition with immobilised ligand; 1 µM): 71%
Cc1cnn2ncc(-c3ccnc(N(C)C)n3)c2c1 — remaining binding (binding; 1 µM): 70%
FC(F)(F)Oc1cccc(-c2cnc3ccc(-c4ccncc4)nn23)c1 — remaining binding (cell-free assay; competition with immobilised ligand; 5 µM): 7.6%
F[C@@H]1CCN(c2nccc(-c3cnn4ncccc34)n2)C1 — remaining binding (binding; 1 µM): 100%
O=C(c1ccc(Nc2ncc(Cl)c(-c3ccc(Cl)s3)n2)cc1)N1CCC(N2CCCC2)CC1 — remaining binding (binding; competition with immobilised ligand; 1 µM): 1.6%
O=C(NCc1ncc(C(F)(F)F)cc1Cl)c1ccc2c(c1)C1(CCS(=O)(=O)CC1)[C@H](C1CC1)N2S(=O)(=O)c1ccc(F)cc1 — remaining binding (cell-free assay; competition with immobilised ligand; 1 µM): 99%
C[C@@H](c1ccc(-n2cnc3c(N)ncnc32)cc1)N1CCc2nn(C)c(Cc3ccccc3)c2C1=O — remaining binding (binding; competition with immobilised ligand; 0.1 µM): 79%
CN(C)c1ncc(F)c(-c2cnn3ncccc23)n1 — remaining binding (binding; 1 µM): 100%
O=C(NCC1CCOCC1)c1n[nH]cc1NC(=O)c1c(F)cccc1F — remaining binding (binding; competition with immobilised ligand; 1 µM): 92%
N[C@@H]1CCN(c2nccc(-c3cnn4ncccc34)n2)C1 — remaining binding (binding; 1 µM): 100%
O=C(NCCCN1CCOCC1)c1ccc(Nc2nccc(-c3cc4ccccc4s3)n2)cc1 — remaining binding (binding; competition with immobilised ligand; 1 µM): 8.4%
CCCCN(CCCC)C(=O)CN1C[C@H](c2cc(OC)c3c(c2)OCO3)[C@@H](C(=O)O)[C@@H]1CC(C)(C)CCC — remaining binding (cell-free assay; competition with immobilised ligand; 1 µM): 100%
C[C@@H]1CCN(c2nccc(-c3cnn4ncccc34)n2)C1 — remaining binding (binding; 1 µM): 52%
CNC(=O)Nc1ccc2c(c1)CC[C@@]21OC(=O)N(CC(=O)N(Cc2ccc(F)cc2)[C@@H](C)C(F)(F)F)C1=O — remaining binding (cell-free assay; competition with immobilised ligand; 1 µM): 95%
O=C(c1ccc(Nc2ncc(Cl)c(-c3cc4ccccc4s3)n2)cc1)N1CCC(N2CCCC2)CC1 — remaining binding (binding; competition with immobilised ligand; 1 µM): 6%
C[C@H](NC(=O)c1cnc2n1[C@](C)(Cc1ccc(C#N)cc1)C(=O)N2c1cc(Cl)c(F)c(Cl)c1)C(=O)NC1(c2ccccn2)CC1 — remaining binding (cell-free assay; competition with immobilised ligand; 1 µM): 100%
CCN1CCN(Cc2ccc(C(=O)Nc3ccc(C)c(Oc4ccc5c(c4)CC(=O)N5)c3)cc2C(F)(F)F)CC1 — remaining binding (binding; competition with immobilised ligand; 1 µM): 100%
CNC(=O)[C@@H]1CC[C@@H](n2c(-c3ccc4cnccc4c3)nc3ccc(C(=O)NCc4cccc(C(N)=O)c4)cc32)C1 — remaining binding (binding; competition with immobilised ligand; 1 µM): 97%
CN(C(=O)c1ccccc1)c1cc(N(C)c2ccc3c(c2)CCc2ccc(C(=O)NCCN4CCOCC4)cc2C3=O)ccc1F — remaining binding (cell-free assay; competition with immobilised ligand; 1 µM): 91%
